The record followed here is ChEMBL document CHEMBL4004837, “Synthesis and Characterization of Urofuranoic Acids: In Vivo Metabolism of 2-(2-Carboxyethyl)-4-methyl-5-propylfuran-3-carboxylic Acid (CMPF) and Effects on in Vitro Insulin Secretion” (J Med Chem, 2017).

Series [1] is described as follows: Drug metabolism in CD1 mouse adipose assessed as monoacylglycerol conjugate formation at 6 mg/kg, ip dosed once daily for 3 days followed by dosing of 1:1 mixtures of 2-(2-(Carboxy-13C)ethyl)-4-methyl-5-propylfuran-3-carboxylic-2-13C Acid and test compound on day 4 and 5 measured 1 hr post dose on day 5 by HPLC-MS analysis. To be noted: in vivo. The format is ADME, organism-based, Adipose tissue. In short, it runs like this:
(§1)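 Mice received CMPF 6 mg/kg intraperitoneally for three days, then 1:1 labeled/unlabeled CMPF mixtures on days four and five. On day five they were euthanized 1 h post-dose, and plasma, adipose, muscle and liver were collected. Samples were analysed by HPLC-MS, with MS/MS of product ions. Metabolites were identified by the distinctive isotope patterns from the 1:1 label mixture.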

Series [2] in a line: Drug metabolism in CD1 mouse muscle assessed as oxidative metabolites formation at 6 mg/kg, ip dosed once daily for 3 days followed by dosing of 1:1 mixtures of 2-(2-Carboxyethyl)-4-methyl-5-(1-propyl-1-13C)furan-3-carboxylic Acid and test compound on day 4 and 5 measured 1 hr post dose on day 5 by HPLC-MS analysis. The format is ADME, organism-based, Muscle tissue. The settings on record: in vivo. In outline:
(§2)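 CMPF given 6 mg/kg i.p. once daily for three days. On days four and five, 1:1 mixtures of stable-isotope-labelled and unlabelled CMPF were dosed. Mice were killed 1 h after the day-five dose. Plasma, adipose, muscle and liver were collected and analysed by HPLC-MS (MS/MS for product ions). Metabolites were identified by their distinctive isotope patterns from the labelled/unlabelled mixture.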

The nature of series [3]: Volume of distribution in mouse at 3 mg/kg, iv. The format is ADME, organism-based. To be noted: in vivo. In outline:
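Mouse pharmacokinetics after single intravenous CMPF dosing at 1 or 3 mg/kg. Plasma exposure was followed over time to derive AUC, C0, terminal half-life, clearance and volume of distribution.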

The nature of series [4]: Drug metabolism in CD1 mouse muscle assessed as glycerol conjugate formation at 6 mg/kg, ip dosed once daily for 3 days followed by dosing of 1:1 mixtures of 2-(2-Carboxyethyl)-4-methyl-5-(1-propyl-1-13C)furan-3-carboxylic Acid and test compound on day 4 and 5 measured 1 hr post dose on day 5 by HPLC-MS analysis. Type of series: ADME, organism-based, Muscle tissue. To be noted: in vivo. In outline: as §1

Series [5] can be described thus: Drug metabolism in CD1 mouse muscle assessed as loss of C2 carboxyl during fragmentation at 6 mg/kg, ip dosed once daily for 3 days followed by dosing of 1:1 mixtures of 2-(2-(Carboxy-13C)ethyl)-4-methyl-5-propylfuran-3-carboxylic-2-13C Acid and test compound on day 4 and 5 measured 1 hr post dose on day 5 by HPLC-MS analysis. To be noted: in vivo. The format is ADME, organism-based, Muscle tissue. In short, it runs like this: as §1

Series [6] deals with Liver. Kind of series: Drug metabolism in CD1 mouse liver assessed as glycerol conjugate formation at 6 mg/kg, ip dosed once daily for 3 days followed by dosing of 1:1 mixtures of 2-(2-Carboxyethyl)-4-methyl-5-propyl-(3-13C-furan)-3-13Ccarboxylateand test compound on day 4 and 5 measured 1 hr post dose on day 5 by HPLC-MS analysis. The format is ADME, organism-based. The settings on record: in vivo. In outline:
as §1

The nature of series [7]: Drug excretion in human urine assessed as CMPF formation. The format is ADME.
Series [8] can be described thus: Effect on insulin content in glucose-stimulated mouse pancreatic islet at 200 uM incubated for 24 hrs followed by glucose stimulation for 20 mins by HTRF assay. The format is ADME, cell-based. In short, it runs like this:
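Mouse islets treated with compounds at 200 µM. Insulin secretion was then measured under low- and high-glucose GSIS conditions and under KCl stimulation, and intracellular insulin content was measured. Mean of n = 4-5 experiments with SEM.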

A short description of series [9]: Drug metabolism in CD1 mouse adipose assessed as glycerol conjugate formation at 6 mg/kg, ip dosed once daily for 3 days followed by dosing of 1:1 mixtures of 2-(2-(Carboxy-13C)ethyl)-4-methyl-5-propylfuran-3-carboxylic-2-13C Acid and test compound on day 4 and 5 measured 1 hr post dose on day 5 by HPLC-MS analysis. The format is ADME, organism-based, Adipose tissue. To be noted: in vivo. In outline: as §1

In series [10] the target is CYP3A4 (Homo sapiens, UniProt P08684). In words: Inhibition of human microsomal CYP3A4 at 10 uM after 3 mins by single quad LC/MS analysis. Type of series: ADME. The settings on record: microsomes.
CYP3A4, sequence (P08684 whole entry): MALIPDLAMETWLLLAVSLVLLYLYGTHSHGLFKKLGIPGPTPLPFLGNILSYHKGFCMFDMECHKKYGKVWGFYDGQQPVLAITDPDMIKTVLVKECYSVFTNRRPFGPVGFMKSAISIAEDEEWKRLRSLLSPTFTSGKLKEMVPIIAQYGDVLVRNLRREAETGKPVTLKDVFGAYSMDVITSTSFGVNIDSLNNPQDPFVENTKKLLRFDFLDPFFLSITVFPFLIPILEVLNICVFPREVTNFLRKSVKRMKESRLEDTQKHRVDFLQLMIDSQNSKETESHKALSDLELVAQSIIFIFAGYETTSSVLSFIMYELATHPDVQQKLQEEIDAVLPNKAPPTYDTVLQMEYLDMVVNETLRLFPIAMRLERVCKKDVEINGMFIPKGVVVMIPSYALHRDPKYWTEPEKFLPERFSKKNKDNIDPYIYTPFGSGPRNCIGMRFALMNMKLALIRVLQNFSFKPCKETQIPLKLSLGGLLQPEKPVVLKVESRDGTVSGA
For series [11], the system named is Liver. Kind of series: Drug metabolism in CD1 mouse liver assessed as oxidative metabolites formation at 6 mg/kg, ip dosed once daily for 3 days followed by dosing of 1:1 mixtures of 2-(2-Carboxyethyl)-4-methyl-5-(1-propyl-1-13C)furan-3-carboxylic Acid and test compound on day 4 and 5 measured 1 hr post dose on day 5 by HPLC-MS analysis. Type of series: ADME, organism-based. The settings on record: in vivo. In outline: as §1

In series [12] the test system is Plasma. Kind of series: Drug metabolism in CD1 mouse plasma assessed as oxidative metabolites formation at 6 mg/kg, ip dosed once daily for 3 days followed by dosing of 1:1 mixtures of 2-(2-Carboxyethyl)-4-methyl-5-(1-propyl-1-13C)furan-3-carboxylic Acid and test compound on day 4 and 5 measured 1 hr post dose on day 5 by HPLC-MS analysis. Type of series: ADME, organism-based. To be noted: in vivo. In short, it runs like this:
as §2

A short description of series [13]: Drug metabolism in CD1 mouse muscle assessed as glycerol conjugate formation at 6 mg/kg, ip dosed once daily for 3 days followed by dosing of 1:1 mixtures of 2-(2-(Carboxy-13C)ethyl)-4-methyl-5-propylfuran-3-carboxylic-2-13C Acid and test compound on day 4 and 5 measured 1 hr post dose on day 5 by HPLC-MS analysis. The format is ADME, organism-based, Muscle tissue. The settings on record: in vivo. In short, it runs like this:
as §1

The nature of series [14]: Drug metabolism in CD1 mouse adipose assessed as oxidative metabolites formation at 6 mg/kg, ip dosed once daily for 3 days followed by dosing of 1:1 mixtures of 2-(2-(Carboxy-13C)ethyl)-4-methyl-5-propylfuran-3-carboxylic-2-13C Acid and test compound on day 4 and 5 measured 1 hr post dose on day 5 by HPLC-MS analysis. Type of series: ADME, organism-based, Adipose tissue. To be noted: in vivo. In short, it runs like this:
as §1

Series [15] can be described thus: Drug metabolism in CD1 mouse muscle assessed as glycerol conjugate formation at 6 mg/kg, ip dosed once daily for 3 days followed by dosing of 1:1 mixtures of 2-(2-Carboxyethyl)-4-methyl-5-propyl-(3-13C-furan)-3-13Ccarboxylateand test compound on day 4 and 5 measured 1 hr post dose on day 5 by HPLC-MS analysis. The format is ADME, organism-based, Muscle tissue. To be noted: in vivo. In outline: as §1

Series [16] deals with Liver. In words: Drug metabolism in CD1 mouse liver assessed as diacylglycerol conjugate formation at 6 mg/kg, ip dosed once daily for 3 days followed by dosing of 1:1 mixtures of 2-(2-Carboxyethyl)-4-methyl-5-(1-propyl-1-13C)furan-3-carboxylic Acid and test compound on day 4 and 5 measured 1 hr post dose on day 5 by HPLC-MS analysis. The format is ADME, organism-based. To be noted: in vivo. In outline:
as §1

Series [17] in a line: Drug metabolism in CD1 mouse adipose assessed as monoacylglycerol conjugate formation at 6 mg/kg, ip dosed once daily for 3 days followed by dosing of 1:1 mixtures of 2-(2-Carboxyethyl)-4-methyl-5-(1-propyl-1-13C)furan-3-carboxylic Acid and test compound on day 4 and 5 measured 1 hr post dose on day 5 by HPLC-MS analysis. The format is ADME, organism-based, Adipose tissue. To be noted: in vivo. In outline:
as §1

For series [18], the system named is Liver. In words: Drug metabolism in CD1 mouse liver assessed as oxidative metabolites formation at 6 mg/kg, ip dosed once daily for 3 days followed by dosing of 1:1 mixtures of 2-(2-(Carboxy-13C)ethyl)-4-methyl-5-propylfuran-3-carboxylic-2-13C Acid and test compound on day 4 and 5 measured 1 hr post dose on day 5 by HPLC-MS analysis. To be noted: in vivo. The format is ADME, organism-based. In short, it runs like this:
as §1

Series [19] relates to Liver. Kind of series: Drug metabolism in CD1 mouse liver assessed as diacylglycerol conjugate formation at 6 mg/kg, ip dosed once daily for 3 days followed by dosing of 1:1 mixtures of 2-(2-(Carboxy-13C)ethyl)-4-methyl-5-propylfuran-3-carboxylic-2-13C Acid and test compound on day 4 and 5 measured 1 hr post dose on day 5 by HPLC-MS analysis. The settings on record: in vivo. Type of series: ADME, organism-based. In short, it runs like this: as §1

Turning to `CCCc1oc(CCC(=O)O)c(C(=O)O)c1C`, the Drug metabolism result in [1] was “Metabolite_Notdetected”; in series [2], “Metabolite_Notdetected”; in series [4] it was “Metabolite_Notdetected”; in [5] it was “Metabolite_Detected”; in [6], “Metabolite_Notdetected”; in series [9] it was “Metabolite_Notdetected”. Moreover, the Drug metabolism entry in series [11], in series [12], in [13], in series [14], in series [15] and in [16] was “Metabolite_Notdetected” each time. Further, the Drug metabolism entry in series [17], in series [18] and in series [19] was “Metabolite_Notdetected” throughout. This molecule gave a Vd in series [3] of 0.2 L/kg. For the same molecule, the Drug excretion in series [7] was in the range of 1 to 5 mg/day. Moreover, the Activity entry in series [8] is given as “Non-Toxic”. Moreover, in series [10], the inhibition at 0.05 h, 10 µM is 0%.

By Vd is commonly meant a proportionality between amount in the body and measured concentration, not a real space. Low values mean little distribution into tissue, high ones wide distribution into tissue. As a reminder, the inhibition is the drop in the measured response relative to a control, in per cent. A low value points to a weak effect.
